Measured values from ChEMBL document CHEMBL3259729, “Optimizing the Physicochemical Properties of Raf/MEK Inhibitors by Nitrogen Scanning” (ACS Med Chem Lett, 2014).
Values after ≈ are worked out from the molar mass of the structure shown.

Assays:
[1] = AUC in BALB-nu/nu mouse at 100 mg/kg, po measured after 24 hrs by LC-MS/MS analysis; assay type: ADME, organism-based; parameters: time < 24 hr, dose 100 mg/kg, route oral; conditions: plasma
Outline: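 Mice dosed orally at 100 mg/kg as a solution in 5% DMSO, 5% Cremophor EL, 15% PEG400, 15% 2-hydroxypropyl-β-cyclodextrin and 60% water.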

[2] = target: Dual specificity mitogen-activated protein kinase kinase 1 (Homo sapiens, UniProt Q02750, S218E/S222E); experiment: Inhibition of constitutively active MEK1 S218E,S222E mutant (unknown origin) assessed as MAP kinase 2/Erk2-mediated FAM-Erktide phosphorylation using MAP kinase 2/Erk2 as substrate preincubated for 30 mins by IMAP fluorescence polarization assay
[3] = tested on: HT-29; experiment: Inhibition of human HT-29 cell growth; assay type: functional, cell-based
[4] = Intrinsic clearance in human liver microsomes at 5 uM by LC/MS/MS analysis; assay type: ADME; conditions: read-out: CLH
[5] = Membrane permeability of the compound at pH 6.5 by PAMPA PSR4p assay; assay type: physicochemical; conditions: read-out: permeability
[6] = target: T1, Cytochrome P450 2C9 (Homo sapiens, UniProt P11712); experiment: Inhibition of CYP2C9 in human liver microsomes using diclofenac as substrate measured after 30 mins preincubation by LC-MS/MS analysis in absence of NADPH; assay type: ADME
Outline: (§1)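 The IC50 is determined after a 30 min preincubation without NADPH.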

[7] = target: T1, Cytochrome P450 2C9; experiment: Inhibition of CYP2C9 in human liver microsomes using diclofenac as substrate measured after 30 mins preincubation by LC-MS/MS analysis in presence of NADPH; assay type: ADME
Outline: (§2)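 The IC50 is determined after a 30 min preincubation with NADPH.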

[8] = target: T2, Cytochrome P450 3A4 (Homo sapiens, UniProt P08684); experiment: Inhibition of CYP3A4 in human liver microsomes using midazolam as substrate measured after 30 mins preincubation by LC-MS/MS analysis in absence of NADPH; assay type: ADME; outline: as §1
[9] = target: T2, Cytochrome P450 3A4; experiment: Inhibition of CYP3A4 in human liver microsomes using midazolam as substrate measured after 30 mins preincubation by LC-MS/MS analysis in presence of NADPH; assay type: ADME; outline: as §2
[10] = Bioavailability in BALB-nu/nu mouse at 2.5 mg/kg, iv and 5 mg/kg, po by LC-MS/MS analysis; assay type: ADME, organism-based; conditions: in vivo
[11] = Clearance in BALB-nu/nu mouse at 2.5 mg/kg, iv and 5 mg/kg, po by LC-MS/MS analysis; assay type: ADME, organism-based; conditions: in vivo
[12] = Bioavailability in Crlj:CD rat at 2.5 mg/kg, iv and 5 mg/kg, po by LC-MS/MS analysis; assay type: ADME, organism-based; conditions: in vivo
[13] = Clearance in Crlj:CD rat at 2.5 mg/kg, iv and 5 mg/kg, po by LC-MS/MS analysis; assay type: ADME, organism-based; conditions: in vivo
[14] = Bioavailability in cynomolgus monkey at 2.5 mg/kg, iv and 5 mg/kg, po by LC-MS/MS analysis; assay type: ADME, organism-based, Macaca fascicularis; conditions: in vivo
[15] = Clearance in cynomolgus monkey at 2.5 mg/kg, iv and 5 mg/kg, po by LC-MS/MS analysis; assay type: ADME, organism-based, Macaca fascicularis; conditions: in vivo
[16] = tested on: C32; experiment: Antitumor activity against human C32 cells xenografted in po dosed BALB-nu/nu mouse assessed as tumor growth inhibition administered qd for 11 days; assay type: functional; conditions: for ED50: Mus musculus, C32, po, 264 h
Outline: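 C32 cells implanted subcutaneously in the right flank of BALB-nu/nu mice, with tumors established before treatment. Compound given orally once daily for 11 days (day 0 to day 10). Tumor size measured twice per week. Values are mean SD, n = 4.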

[17] = tested on: Mus musculus; experiment: Toxicity in po dosed BALB-nu/nu mouse xenografted with human C32 cells assessed as body weight administered qd for 11 days; assay type: organism-based; conditions: in vivo, 264 h
[18] = tested on: Mus musculus; experiment: Toxicity in po dosed BALB-nu/nu mouse xenografted with human C32 cells assessed as adverse clinical signs administered qd for 11 days; assay type: organism-based; conditions: in vivo, 264 h
[19] = Saturated solubility of the compound in fasted state simulated intestinal fluid after 24 hrs by shaking flask method; assay type: ADME; conditions: fasted state simulated intestinal fluid (FaSSIF)
Outline: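 Free crystalline form equilibrated for 24 h in FaSSIF, and the saturated concentration was reported.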

[20] = Dissociation constant, pKa of the compound at 10 mM by spectroscopic titration analysis; assay type: physicochemical
[21] = tested on: C32; experiment: Growth inhibition of human C32 cells harboring B-Raf V600E mutant
[22] = tested on: HCT-116; experiment: Inhibition of human HCT116 cell growth after 96 hrs by counting kit-8 analysis; assay type: functional, cell-based; conditions: HCT-116, 96 h
[23] = target: RAF proto-oncogene serine/threonine-protein kinase (Homo sapiens, UniProt P04049); experiment: Inhibition of truncated active C-Raf (unknown origin) assessed as MEK1 phosphorylation using inactive MEK1 K97R as substrate after 45 mins
[24] = Solubility of the compound in fasted state simulated intestinal fluid by LYSA method; assay type: ADME; conditions: fasted state simulated intestinal fluid (FaSSIF)
[25] = Supersaturated solubility of the compound in fasted state simulated intestinal fluid after 4 hrs by miniscale dissolution test; assay type: ADME; conditions: fasted state simulated intestinal fluid (FaSSIF)

RAF proto-oncogene serine/threonine-protein kinase, sequence (P04049 whole entry, the tested form may be a part): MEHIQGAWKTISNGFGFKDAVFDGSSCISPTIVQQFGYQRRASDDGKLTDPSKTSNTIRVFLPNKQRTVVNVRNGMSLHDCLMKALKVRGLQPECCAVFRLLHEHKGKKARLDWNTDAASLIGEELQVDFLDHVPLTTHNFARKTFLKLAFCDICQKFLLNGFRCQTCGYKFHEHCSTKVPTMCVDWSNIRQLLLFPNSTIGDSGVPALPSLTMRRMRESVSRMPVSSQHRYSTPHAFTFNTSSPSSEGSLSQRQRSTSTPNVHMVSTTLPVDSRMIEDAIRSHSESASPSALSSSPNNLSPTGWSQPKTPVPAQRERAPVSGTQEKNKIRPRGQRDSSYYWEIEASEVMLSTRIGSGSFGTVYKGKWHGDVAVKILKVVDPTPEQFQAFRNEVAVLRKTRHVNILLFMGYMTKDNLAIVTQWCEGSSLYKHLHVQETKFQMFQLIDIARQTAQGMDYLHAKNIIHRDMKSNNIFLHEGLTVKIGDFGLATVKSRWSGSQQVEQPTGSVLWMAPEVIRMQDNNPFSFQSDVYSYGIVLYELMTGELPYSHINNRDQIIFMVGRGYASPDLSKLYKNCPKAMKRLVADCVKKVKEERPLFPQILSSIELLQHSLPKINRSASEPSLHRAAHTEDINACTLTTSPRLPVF
T2 sequence (P08684 whole entry): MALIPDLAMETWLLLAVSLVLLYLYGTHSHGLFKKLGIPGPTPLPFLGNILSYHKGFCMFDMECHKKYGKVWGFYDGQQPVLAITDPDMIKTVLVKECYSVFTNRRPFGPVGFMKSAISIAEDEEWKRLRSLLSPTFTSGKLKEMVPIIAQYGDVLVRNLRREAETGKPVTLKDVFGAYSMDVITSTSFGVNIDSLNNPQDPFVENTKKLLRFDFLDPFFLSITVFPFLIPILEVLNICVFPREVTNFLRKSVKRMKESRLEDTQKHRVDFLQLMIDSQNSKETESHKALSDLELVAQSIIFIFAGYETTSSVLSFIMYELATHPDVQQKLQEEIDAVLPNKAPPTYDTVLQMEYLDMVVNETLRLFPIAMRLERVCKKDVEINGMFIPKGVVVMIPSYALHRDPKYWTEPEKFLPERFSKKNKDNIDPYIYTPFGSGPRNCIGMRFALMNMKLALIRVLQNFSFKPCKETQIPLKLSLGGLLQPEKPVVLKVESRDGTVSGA
Dual specificity mitogen-activated protein kinase kinase 1, sequence (Q02750 whole entry S218E/S222E): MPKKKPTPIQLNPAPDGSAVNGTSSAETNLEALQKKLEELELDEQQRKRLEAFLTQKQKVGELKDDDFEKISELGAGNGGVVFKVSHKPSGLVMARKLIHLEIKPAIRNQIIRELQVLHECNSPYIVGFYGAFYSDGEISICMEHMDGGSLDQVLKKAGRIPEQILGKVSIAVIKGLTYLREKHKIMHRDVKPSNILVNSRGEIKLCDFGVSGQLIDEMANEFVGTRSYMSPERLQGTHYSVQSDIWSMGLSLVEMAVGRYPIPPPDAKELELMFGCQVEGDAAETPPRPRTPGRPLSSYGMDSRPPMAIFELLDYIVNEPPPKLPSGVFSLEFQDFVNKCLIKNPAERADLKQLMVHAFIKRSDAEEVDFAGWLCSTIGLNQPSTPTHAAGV
T1 sequence (P11712 whole entry): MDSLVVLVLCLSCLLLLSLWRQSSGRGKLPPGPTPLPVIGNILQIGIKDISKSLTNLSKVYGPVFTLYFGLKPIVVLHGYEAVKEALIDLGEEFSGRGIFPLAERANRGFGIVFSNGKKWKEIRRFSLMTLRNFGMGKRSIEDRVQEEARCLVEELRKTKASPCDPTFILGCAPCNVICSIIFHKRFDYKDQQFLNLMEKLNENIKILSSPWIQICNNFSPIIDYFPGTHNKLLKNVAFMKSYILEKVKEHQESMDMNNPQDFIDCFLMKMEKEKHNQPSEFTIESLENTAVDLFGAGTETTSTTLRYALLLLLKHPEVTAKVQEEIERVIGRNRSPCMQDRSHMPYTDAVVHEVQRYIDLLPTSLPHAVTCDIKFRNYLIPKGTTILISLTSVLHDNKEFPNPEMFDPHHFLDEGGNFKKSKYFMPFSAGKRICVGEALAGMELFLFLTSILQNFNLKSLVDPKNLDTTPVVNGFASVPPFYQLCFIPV

CNS(=O)(=O)[N-]c1cccc(Cc2c(C)c3ccc(OC(=O)N(C)C)cc3oc2=O)c1.[Na+]
AUC at 24 h [1]: 78 µM·h

CNS(=O)(=O)Nc1cccc(Cc2c(C)c3cc(C)c(OC(=O)N(C)C)cc3oc2=O)c1
IC50 [2]: 29 nM
IC50 [3]: 8 nM
microsomal CLint at 5 µM [4]: 17 µL/min/mg
Papp [5]: 4 ×10⁻⁶ cm/s
AUC at 24 h [1]: 18 µM·h

CNS(=O)(=O)Nc1cccc(Cc2c(C)c3ccc(OC(=O)N(C)C)cc3oc2=O)c1
IC50 [2]: 110 nM
IC50 [3]: 9 nM
microsomal CLint at 5 µM [4]: 20 µL/min/mg
IC50 [6]: 29000 nM
IC50 [7]: 96000 nM
IC50 [8]: 13000 nM
IC50 [9]: 5600 nM

CNS(=O)(=O)Nc1cccc(Cc2c(C)c3ccc(Oc4ncccn4)cc3oc2=O)c1F
IC50 [2]: 97 nM
microsomal CLint at 5 µM [4]: 6.7 µL/min/mg
AUC at 24 h [1]: 425 µM·h
IC50 [6]: 19000 nM
IC50 [7]: 19000 nM
IC50 [8]: 26000 nM
IC50 [9]: 11000 nM
bioavailability [10]: 75%
clearance [11]: 6.8 mL/min/kg
bioavailability [12]: 84%
clearance [13]: 6.6 mL/min/kg
bioavailability [14]: 59%
clearance [15]: 0.9 mL/min/kg
TGI [16]: 96%
ED50 [16]: 1.44 mg/kg
Activity [17]: Non-toxic
Activity [18]: Non-toxic
solubility thermodynamic at 24 h [19]: 5.5 µg/mL (≈ 11.7 µM)
pKa at 10000 µM [20]: 8.86
IC50 [21]: 57 nM

CNS(=O)(=O)Nc1cccc(Cc2c(C)c3ccc(OC(=O)N(C)C)nc3oc2=O)c1
IC50 [22]: 1100 nM
IC50 [23]: 2500 nM
IC50 [2]: 440 nM
IC50 [3]: 600 nM
solubility [24]: 43 µg/mL (≈ 96.3 µM)
microsomal CLint at 5 µM [4]: 3 µL/min/mg
Papp [5]: 3 ×10⁻⁶ cm/s

CNS(=O)(=O)Nc1cccc(Cc2c(C)c3ccc(OC(=O)N(C)C)cc3oc2=O)n1
IC50 [22]: 270 nM
IC50 [23]: 70 nM
IC50 [2]: 110 nM
IC50 [3]: 73 nM
solubility [24]: 320 µg/mL (≈ 717 µM)
microsomal CLint at 5 µM [4]: 7 µL/min/mg
Papp [5]: 6 ×10⁻⁶ cm/s
AUC at 24 h [1]: 314 µM·h

CNS(=O)(=O)Nc1cc(Cc2c(C)c3ccc(OC(=O)N(C)C)cc3oc2=O)ccn1
IC50 [22]: 32 nM
IC50 [23]: 32 nM
IC50 [2]: 99 nM
IC50 [3]: 25 nM
solubility [24]: 55 µg/mL (≈ 123 µM)
microsomal CLint at 5 µM [4]: 6 µL/min/mg
Papp [5]: 7 ×10⁻⁶ cm/s
AUC at 24 h [1]: 134 µM·h
IC50 [6]: > 100000 nM
IC50 [7]: > 100000 nM
IC50 [8]: > 100000 nM
IC50 [9]: > 100000 nM

CNS(=O)(=O)Nc1cncc(Cc2c(C)c3ccc(OC(=O)N(C)C)cc3oc2=O)c1
IC50 [22]: > 10000 nM
IC50 [23]: > 50000 nM
IC50 [2]: > 50000 nM
IC50 [3]: > 10000 nM
solubility [24]: 240 µg/mL (≈ 538 µM)

CNS(=O)(=O)Nc1ccnc(Cc2c(C)c3cc(C)c(OC(=O)N(C)C)cc3oc2=O)c1
IC50 [22]: > 10000 nM
IC50 [23]: 27000 nM
IC50 [2]: 37000 nM
IC50 [3]: 5700 nM
solubility [24]: 425 µg/mL (≈ 923 µM)

CNS(=O)(=O)Nc1nccc(Cc2c(C)c3ccc(Oc4ccccc4)cc3oc2=O)c1F
IC50 [22]: 110 nM
IC50 [23]: 21 nM
IC50 [2]: 76 nM

CNS(=O)(=O)Nc1nccc(Cc2c(C)c3ccc(Oc4ccccn4)cc3oc2=O)c1F
IC50 [22]: 45 nM
IC50 [23]: 81 nM
IC50 [2]: 190 nM

CNS(=O)(=O)Nc1nccc(Cc2c(C)c3ccc(Oc4cnccn4)cc3oc2=O)c1F
IC50 [22]: 900 nM
IC50 [23]: 56 nM
IC50 [2]: 650 nM

CNS(=O)(=O)Nc1cccc(Nc2c(C)c3ccc(Oc4ncccn4)cc3oc2=O)c1
IC50 [22]: > 10000 nM
IC50 [23]: > 50000 nM
IC50 [2]: > 50000 nM

CNS(=O)(=O)[N-]c1cccc(Cc2c(C)c3ccc(Oc4ncccn4)cc3oc2=O)c1F.[K+]
solubility at 4 h [25]: 12 µg/mL

CNS(=O)(=O)[N-]c1nccc(Cc2c(C)c3ccc(Oc4ncccn4)cc3oc2=O)c1F.[K+] [AVUTOMETINIB POTASSIUM]
solubility at 4 h [25]: 57 µg/mL

CNS(=O)(=O)Nc1nccc(Cc2c(C)c3ccc(Oc4ncccn4)cc3oc2=O)c1F [AVUTOMETINIB]
IC50 [22]: 40 nM
IC50 [23]: 56 nM
solubility [24]: 159 µg/mL (≈ 337 µM)
microsomal CLint at 5 µM [4]: 0.5 µL/min/mg
AUC at 24 h [1]: 2830 µM·h
IC50 [6]: 12000 nM
IC50 [7]: 60000 nM
IC50 [8]: > 100000 nM
IC50 [9]: > 100000 nM
bioavailability [10]: 93%
clearance [11]: 1.1 mL/min/kg
bioavailability [12]: 66%
clearance [13]: 0.7 mL/min/kg
bioavailability [14]: 82%
clearance [15]: 0.1 mL/min/kg
TGI [16]: 118%
ED50 [16]: 0.09 mg/kg
Activity [17]: Non-toxic
Activity [18]: Non-toxic
solubility thermodynamic at 24 h [19]: 2.7 µg/mL (≈ 5.73 µM)
pKa at 10000 µM [20]: 7.02
IC50 [21]: 47 nM
